Source: ChEMBL document CHEMBL3632496, “Novel 2-Carbonylbenzo[b]thiophene 1,1-Dioxide Derivatives as Potent Inhibitors of STAT3 Signaling Pathway” (ACS Med Chem Lett, 2015)
The source made the active and inactive calls. The rule behind the calls is not given here.

Experiments:
DU-145 = experiment: Cytotoxicity against human DU145 cells assessed as growth inhibition after 48 hrs by MTT assay; assay type: functional, cell-based; settings: DU-145, 48 h
MDA-MB-231 = experiment: Cytotoxicity against human MDA-MB-231 cells assessed as growth inhibition after 48 hrs by MTT assay; assay type: functional, cell-based; settings: MDA-MB-231, 48 h
[1] = target: Signal transducer and activator of transcription 3 (Homo sapiens) (UniProt P40763); experiment: Inhibition of STAT3-mediated luciferase activity in human HeLa cells at 2 uM after 12 hrs by luminescence assay relative to control; assay type: cell-based
Sequence of Signal transducer and activator of transcription 3 (Homo sapiens) (P40763 whole entry): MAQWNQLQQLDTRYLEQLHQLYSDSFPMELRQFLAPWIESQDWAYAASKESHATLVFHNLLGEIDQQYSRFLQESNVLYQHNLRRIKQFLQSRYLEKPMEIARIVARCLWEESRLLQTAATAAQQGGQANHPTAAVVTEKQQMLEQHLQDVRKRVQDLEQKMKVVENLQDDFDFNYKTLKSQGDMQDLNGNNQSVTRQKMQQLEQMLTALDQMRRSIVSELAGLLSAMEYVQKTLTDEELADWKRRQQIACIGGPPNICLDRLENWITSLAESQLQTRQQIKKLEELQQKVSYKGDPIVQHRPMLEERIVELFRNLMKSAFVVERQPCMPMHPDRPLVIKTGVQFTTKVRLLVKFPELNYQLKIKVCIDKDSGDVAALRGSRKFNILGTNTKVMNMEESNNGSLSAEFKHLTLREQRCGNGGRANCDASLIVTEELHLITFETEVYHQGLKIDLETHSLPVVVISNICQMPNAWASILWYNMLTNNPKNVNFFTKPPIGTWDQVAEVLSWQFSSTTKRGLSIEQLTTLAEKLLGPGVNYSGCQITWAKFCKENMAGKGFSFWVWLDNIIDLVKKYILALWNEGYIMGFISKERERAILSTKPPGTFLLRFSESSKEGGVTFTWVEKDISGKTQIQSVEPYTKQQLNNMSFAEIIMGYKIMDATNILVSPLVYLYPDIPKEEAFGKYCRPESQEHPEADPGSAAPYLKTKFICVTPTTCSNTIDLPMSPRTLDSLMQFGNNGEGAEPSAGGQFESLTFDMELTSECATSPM
In short: (§1)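 HeLa cells, which have constitutive STAT3, were transfected with a STAT3-dependent dual luciferase reporter. Reporter luminescence was measured after compound exposure. Values are mean ± SD of triplicate experiments and are compared with vehicle-treated control.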

[2] = target: Signal transducer and activator of transcription 3 (Homo sapiens) (UniProt P40763); experiment: Inhibition of STAT3 phosphorylation at Y705 in human MDA-MB-435S cells after 12 hrs by Western blot analysis; assay type: cell-based
In short: (§2)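 Cells were exposed for 12 h. Whole-cell lysates were immunoblotted with a Y705-phospho-STAT3-specific antibody and for total STAT3.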

[3] = target: Signal transducer and activator of transcription 3 (Homo sapiens) (UniProt P40763); experiment: Inhibition of STAT3-mediated luciferase activity in human HeLa cells after 12 hrs by luminescence assay; assay type: cell-based; in short: as §1
[4] = target: Signal transducer and activator of transcription 3 (Homo sapiens) (UniProt P40763); experiment: Inhibition of STAT3 phosphorylation at Y705 in human MDA-MB-231 cells after 12 hrs by Western blot analysis; assay type: cell-based; in short: as §2
[5] = target: Proto-oncogene tyrosine-protein kinase Src (Homo sapiens) (UniProt P12931); experiment: Inhibition of Src phosphorylation in human MDA-MB-231 cells at 1 to 4 uM after 12 hrs by Western blot analysis; assay type: cell-based
Sequence of Proto-oncogene tyrosine-protein kinase Src (Homo sapiens) (P12931 2-536 limits assumed): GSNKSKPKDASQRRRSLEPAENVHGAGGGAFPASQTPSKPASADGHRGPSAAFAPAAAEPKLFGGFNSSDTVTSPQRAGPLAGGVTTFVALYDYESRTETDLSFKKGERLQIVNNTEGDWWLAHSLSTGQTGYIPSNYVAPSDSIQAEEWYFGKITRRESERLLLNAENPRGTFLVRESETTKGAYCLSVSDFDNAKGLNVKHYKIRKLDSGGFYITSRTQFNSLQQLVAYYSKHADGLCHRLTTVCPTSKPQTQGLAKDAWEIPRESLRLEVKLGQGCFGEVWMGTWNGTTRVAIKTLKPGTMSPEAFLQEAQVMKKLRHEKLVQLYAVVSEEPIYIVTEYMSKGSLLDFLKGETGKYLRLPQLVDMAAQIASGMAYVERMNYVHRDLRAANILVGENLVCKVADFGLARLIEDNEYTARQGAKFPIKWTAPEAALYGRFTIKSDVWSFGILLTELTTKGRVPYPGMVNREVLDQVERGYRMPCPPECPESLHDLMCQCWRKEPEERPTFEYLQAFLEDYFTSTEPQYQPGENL

[6] = target: Signal transducer and activator of transcription 3 (Homo sapiens) (UniProt P40763); experiment: Inhibition of IL-6-induced STAT3 phosphorylation in overnight starved human MDA-MB-231 cells preincubated for 2 hrs followed by IL-6 induction by Western blot analysis; assay type: cell-based
In short: (§3)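 Cells were serum-starved overnight and pretreated with compound for 2 h. They were then stimulated with IL-6. Lysates were immunoblotted for phospho-STAT3.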

[7] = target: Serine/threonine-protein kinase mTOR (Homo sapiens) (UniProt P42345); experiment: Inhibition of mTOR phosphorylation in human MDA-MB-231 cells at 1 to 4 uM after 12 hrs by Western blot analysis; assay type: cell-based
[8] = target: Signal transducer and activator of transcription 3 (Homo sapiens) (UniProt P40763); experiment: Inhibition of STAT3-mediated luciferase activity in human HeLa cells at 4 uM after 12 hrs by luminescence assay relative to control; assay type: cell-based; in short: as §1
[9] = target: Mitogen-activated protein kinase; ERK1/ERK2 (Homo sapiens) (UniProt P27361+P28482); experiment: Inhibition of ERK1/2 phosphorylation in human MDA-MB-231 cells at 1 to 4 uM after 12 hrs by Western blot analysis; assay type: cell-based
Sequence of Mitogen-activated protein kinase; ERK1/ERK2 (Homo sapiens) (P27361 whole entry, looked up): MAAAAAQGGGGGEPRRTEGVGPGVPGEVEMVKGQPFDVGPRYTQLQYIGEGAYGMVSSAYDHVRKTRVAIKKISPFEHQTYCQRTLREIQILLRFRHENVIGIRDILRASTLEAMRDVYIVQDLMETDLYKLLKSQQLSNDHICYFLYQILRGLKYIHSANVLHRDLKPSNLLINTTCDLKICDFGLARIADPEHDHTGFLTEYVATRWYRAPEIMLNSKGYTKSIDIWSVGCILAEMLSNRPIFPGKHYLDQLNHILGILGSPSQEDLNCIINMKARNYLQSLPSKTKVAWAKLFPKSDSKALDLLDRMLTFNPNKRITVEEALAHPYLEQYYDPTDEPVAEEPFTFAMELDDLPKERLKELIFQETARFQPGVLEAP
Sequence of Mitogen-activated protein kinase; ERK1/ERK2 (Homo sapiens) (P28482 whole entry, looked up): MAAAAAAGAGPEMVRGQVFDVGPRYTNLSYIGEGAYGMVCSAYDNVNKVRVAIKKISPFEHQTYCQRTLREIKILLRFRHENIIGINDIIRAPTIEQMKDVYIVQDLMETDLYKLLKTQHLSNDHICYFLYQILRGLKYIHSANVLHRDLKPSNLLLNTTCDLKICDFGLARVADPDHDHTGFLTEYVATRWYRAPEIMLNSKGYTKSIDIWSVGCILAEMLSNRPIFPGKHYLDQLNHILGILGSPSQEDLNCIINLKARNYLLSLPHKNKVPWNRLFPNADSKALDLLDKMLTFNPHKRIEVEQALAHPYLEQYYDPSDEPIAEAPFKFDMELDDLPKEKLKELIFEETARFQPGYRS

[10] = target: Signal transducer and activator of transcription 3 (Homo sapiens) (UniProt P40763); experiment: Inhibition of IL-6-induced STAT3 phosphorylation in overnight starved human MCF7 cells at 2 to 6 uM preincubated for 2 hrs followed by IL-6 induction by Western blot analysis; assay type: cell-based; in short: as §3
[11] = target: Signal transducer and activator of transcription 3 (Homo sapiens) (UniProt P40763); experiment: Inhibition of STAT3 phosphorylation at Y705 in human MCF7 cells after 12 hrs by Western blot analysis; assay type: cell-based; in short: as §2
MCF7 = experiment: Cytotoxicity against human MCF7 cells assessed as growth inhibition after 48 hrs by MTT assay; assay type: functional, cell-based; settings: MCF7, 48 h
[12] = Cytotoxicity against human PANC1 cells assessed as growth inhibition after 48 hrs by MTT assay; assay type: functional, cell-based; settings: PANC-1, 48 h
A549 = experiment: Cytotoxicity against human A549 cells assessed as growth inhibition after 48 hrs by MTT assay; assay type: functional, cell-based; settings: A549, 48 h
[13] = Cytotoxicity against human MDA-MB-435S cells assessed as growth inhibition after 48 hrs by MTT assay; assay type: functional, cell-based
[14] = Cytotoxicity against human HL-7702 cells assessed as growth inhibition after 48 hrs by MTT assay; assay type: cell-based; settings: L02, 48 h
SMMC-7721 = experiment: Cytotoxicity against human SMMC7721 cells assessed as growth inhibition after 48 hrs by MTT assay; assay type: functional, cell-based; settings: SMMC-7721, 48 h

SMILES | IC50 (DU-145) [µM] | IC50 (MDA-MB-231) [µM] | IC50 (MCF7) [µM] | IC50 [12] [µM] | IC50 (A549) [µM] | IC50 [13] [µM] | other results
Cc1ccc(NC(=O)C2=Cc3c(Br)cccc3S2(=O)=O)cc1 | 3.03 | 2.46 | – | – | – | – | –
O=C(C1=Cc2cc(Br)ccc2S1(=O)=O)N1CCCCC1 | – | – | – | – | – | – | inhibition [1]: 14%; inhibition [2]: Dose-dependent effect; inhibition [3]: Dose-dependent effect; inhibition [4]: Dose-dependent effect; inhibition [5]: inactive; inhibition [6]: Dose-dependent effect; inhibition [7]: inactive; inhibition [8]: 48%; inhibition [9]: inactive; inhibition [10]: Active; inhibition [11]: Dose-dependent effect
O=[N+]([O-])c1ccc2c(c1)S(=O)(=O)C=C2 | 2.5 | 1.56 | 2.16 | 2.9 | 2.5 | 1.87 | inhibition [2]: Active; inhibition [4]: Active; inhibition [8]: 36%; inhibition [11]: Active
O=C(Nc1ccc2c(c1)C=C(C(=O)N1CCCCC1)S2(=O)=O)c1ccccc1 | 2.07 | 1.68 | – | – | – | – | –
CN(C(=O)C1=Cc2cc(Br)ccc2S1(=O)=O)c1ccccc1 | 1.26 | 0.88 | 1.13 | 4.38 | 2.08 | 0.95 | –
O=C(C1=Cc2cc(Br)ccc2S1(=O)=O)N1CCCC1 | 1.54 | 1.27 | 1.38 | 3.47 | 3.47 | 0.94 | –
CCCCNC(=O)C1=Cc2cc(Br)ccc2S1(=O)=O | 3.86 | 2.31 | – | – | – | – | –
O=C(NC1CCCCC1)C1=Cc2cc(Br)ccc2S1(=O)=O | 5.73 | 5.73 | – | – | – | – | –
O=C(Nc1ccc(Cl)cc1)C1=Cc2c(Br)cccc2S1(=O)=O | 6.34 | 3.78 | – | – | – | – | –
CC1CCCCN1C(=O)C1=Cc2cc(Br)ccc2S1(=O)=O (stereo unspecified) | 0.98 | 0.95 | 0.99 | 2.14 | 1.3 | 0.98 | –
O=C(Nc1ccccc1)C1=Cc2cc([N+](=O)[O-])ccc2S1(=O)=O | 5.19 | 3.04 | – | – | – | – | –
CC(C)(C)NC(=O)C1=Cc2cc(Br)ccc2S1(=O)=O | 1.35 | 1.34 | 1.27 | 3.34 | 2.85 | 0.82 | –
CC1CCCN(C(=O)C2=Cc3cc(Br)ccc3S2(=O)=O)C1 (stereo unspecified) | 1.41 | 1.07 | 1.26 | 2.98 | 1.94 | 1.37 | –
O=C(Nc1cccc(Cl)c1)C1=Cc2c(Br)cccc2S1(=O)=O | 3.39 | 2.21 | – | – | – | – | –
O=C(C1=Cc2cc(Br)ccc2S1(=O)=O)N1CCOCC1 | 1.91 | 1.04 | 1.05 | 3.95 | 2.31 | 0.8 | –
O=C(Nc1ccccc1)C1=Cc2cc(NC(=O)c3ccccc3)ccc2S1(=O)=O | 6.21 | 3.21 | – | – | – | – | –
CC(C)NC(=O)C1=Cc2cc(Br)ccc2S1(=O)=O | 2.17 | 1.09 | 1.24 | 5.05 | 2.97 | 0.93 | IC50 [14]: 15 µM; IC50 (SMMC-7721): 2.4 µM
CCN(CC)C(=O)C1=Cc2cc(Br)ccc2S1(=O)=O | 1.46 | 1.67 | 0.89 | 1.94 | 1.58 | 1.54 | –
O=C(Nc1ccccc1)C1=Cc2c(Br)cccc2S1(=O)=O | 2.64 | 1.74 | 1.73 | 6.67 | 4.09 | 1.39 | IC50 [14]: 15 µM; IC50 (SMMC-7721): 2.4 µM
O=C(Nc1ccccc1)C1=Cc2ccc(Br)cc2S1(=O)=O | 2.66 | 1.84 | – | – | – | – | –
O=C(Nc1ccccc1)C1=Cc2cc(Br)ccc2S1(=O)=O | 2.77 | 1.72 | – | – | – | – | –
Cc1ccc(OC(=O)C2=Cc3c(Br)cccc3S2(=O)=O)cc1 | > 15 | > 15 | – | – | – | – | –
